Screening data: PubChem, several laboratories
rCAG RNA binder: molecules binding r(CAG) RNA repeats; r(CAG) RNA repeat, TO-PRO-1 dye displacement fluorescence; AID 651821; inhibition, % at 3 µM; actives 1.3% (n = 370,000);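 active = inhibition above the plate cutoff, the mean of all test compounds on that plate plus 3 SD, cut at about 35% in these data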;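 note: higher means more dye released from RNA so lower well fluorescence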
PG9 binder: PG9 antibody binding by small molecule | inhibition, % at 6.7 µM | actives 0.43% (n = 360,000) | TR-FRET gp120-PG9 antibody binding | AID 624416; in the data active = inhibition above about 8.5%
NR2E3 ag-1: agonists of human NR2E3 nuclear receptor; Q9Y5X4; CHO-S Gal4-NCOR/VP16-NR2E3 two-hybrid, luciferase; inhibition of corepressor binding, % at 3.98 µM; actives 0.35% (n = 360,000); AID 602229;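 active = inhibition above the mean of all tested compounds plus 3 SD, cut at about 70% in these data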;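 note: higher means lower luciferase signal from less NR2E3 corepressor binding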
NR1D1 modulator: modulates human Rev-erb alpha binding to DNA; Rev-erbα–FITC-DNA binding, fluorescence polarization, 90 min; P20393; actives 0.79% (n = 370,000); activity, % at 10 µM;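 active = activity above about 14%, limit read from the data; passing the limit was not always enough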
Target sequence (P20393 whole entry, looked up): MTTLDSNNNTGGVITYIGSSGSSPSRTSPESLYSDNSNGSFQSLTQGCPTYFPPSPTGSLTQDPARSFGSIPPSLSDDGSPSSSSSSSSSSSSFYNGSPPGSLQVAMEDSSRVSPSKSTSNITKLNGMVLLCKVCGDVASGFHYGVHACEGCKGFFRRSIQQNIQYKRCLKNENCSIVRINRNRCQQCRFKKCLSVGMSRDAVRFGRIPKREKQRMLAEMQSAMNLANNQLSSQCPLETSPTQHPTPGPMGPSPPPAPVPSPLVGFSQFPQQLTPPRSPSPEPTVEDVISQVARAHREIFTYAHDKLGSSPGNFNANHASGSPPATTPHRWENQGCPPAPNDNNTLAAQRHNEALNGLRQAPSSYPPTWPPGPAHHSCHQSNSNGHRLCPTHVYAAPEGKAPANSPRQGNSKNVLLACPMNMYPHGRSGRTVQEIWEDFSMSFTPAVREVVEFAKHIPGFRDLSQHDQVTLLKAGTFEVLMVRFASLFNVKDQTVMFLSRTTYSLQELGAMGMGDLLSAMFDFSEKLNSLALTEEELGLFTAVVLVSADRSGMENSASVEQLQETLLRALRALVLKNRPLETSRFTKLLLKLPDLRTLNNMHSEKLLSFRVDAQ
NR2E3 ag-2: NR2E3 (human) agonism; Q9Y5X4; GST-NR2E3/biotin-RetCOR TR-FRET, 1536-well; inhibition of corepressor binding, % at 4.78 µM; actives 0.12% (n = 320,000); AID 2300;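 active = percent inhibition above the cutoff of mean plus 3 SD of all tested compounds, set per screening campaign, cut at about 20% in these data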
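System: GST-tagged NR2E3 plus biotinylated RetCOR corepressor; Amount: 1.35 nM GST-tagged NR2E3 final; Dosing: single nominal compound dose of 4.8 µM; Schedule: 5 h incubation at 4 °C; Technique: TR-FRET with europium anti-GST and streptavidin-D2, 340 nm excitation; Controls: biotin wells as high control, 0.6% DMSO wells as low control.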
NR2E3 ag conf: confirmation of human NR2E3 agonists. shares compounds with NR2E3 ag-1. AID 624378. CHO-S mammalian two-hybrid NR2E3-NCOR, luciferase luminescence. inhibition, % at 3.98 µM. actives 51% (n = 2,300);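 active = average inhibition above a cutoff equal to the mean inhibition of all tested compounds plus one SD, cut at about 70% in these data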
GAL4-VP16 luc: GAL4-VP16 reporter inhibition in NR2E3 agonist counterscreen; inhibition, % at 3.98 µM; actives 29% (n = 2,300); CHO-S GAL4-VP16 luciferase reporter, luminescence; shares compounds with NR2E3 ag-1;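 active = mean inhibition above a cutoff equal to the average over all tested compounds plus one standard deviation, cut at about 70% in these data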;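 note: luciferase from a UAS reporter driven by GAL4-VP16 transactivation; higher means less reporter light so more repression of VP16 activity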
Large screens that a line does not name were inactive (follow-up assays come after a bar, where shown). A selection: hits, their analogues and other compounds. The true share with any hit is near 2.6%.

CCC12CCN(CC3(O)CC3)C(Cc3ccc(O)cc31)C2(C)C (centres undefined)	none (no result: NR2E3 ag-1, NR2E3 ag-2)
CN(C)c1ccc(/C=C/C=C/c2sc3ccccc3[n+]2C)cc1	none
CCOP(=O)(CCP(=O)(OCC)OCC)OCC.C[CH2][Sn]([Cl])([Cl])[CH2]C	NR2E3 ag-1 91.5 (no result: NR2E3 ag-2) | NR2E3 ag conf 99.6 | GAL4-VP16 luc inactive
CCOC(=O)[C@]12Cc3cc(OC)ccc3[C@H]1N(C1CCCCC1)C(=O)c1cc(OC)ccc12	none (no result: NR2E3 ag-2)
CCOc1cccc(CNCCc2c(C)[nH]c3ccc(OC(F)(F)F)cc23)c1O	NR2E3 ag-1 98 | NR2E3 ag conf 90 | GAL4-VP16 luc inactive
COc1ccccc1/C=C1\C(=O)NC(=S)N(c2ccccc2)C1=O	none
CN(C)c1ccc(/C=C/c2cc[n+](C)c3ccccc23)cc1	none (no result: NR2E3 ag-2) | NR2E3 ag conf 76.7 | GAL4-VP16 luc inactive
C#CCCC[C@@H]1OC(=O)CNC(=O)C([C@@H](C)CC)NC(=O)[C@@H]2CCCN2C(=O)C([C@@H](C)CC)OC(=O)[C@H](Cc2ccccc2)N(C)C(=O)[C@H](C(C)C)NC(=O)C1(C)C (some centres undefined)	none (no result: NR2E3 ag-2)
C[C@@H]1C[C@H]2OC(=O)C3(CO3)[C@H]2[C@H](O)[C@]2(C)C(=O)C3OC3[C@@H]12 (some centres undefined)	none (no result: rCAG RNA binder, PG9 binder, NR2E3 ag-1, NR1D1 modulator)
CCC1(OC(=O)CN)C(=O)OCc2c1cc1n(c2=O)Cc2cc3ccccc3nc2-1 (centres undefined)	NR2E3 ag-1 93.2 (no result: rCAG RNA binder, PG9 binder, NR1D1 modulator) | NR2E3 ag conf 93.9 | GAL4-VP16 luc inactive
c1ccc2c(c1)[IH]c1ccccc1-2	NR2E3 ag-1 100.5 (no result: NR2E3 ag-2) | NR2E3 ag conf 97.5 | GAL4-VP16 luc 88.0
CC1=CC2OC3CC4OC(=O)C=CC=CC(=O)OCCC(C)C(O)C(=O)OCC2(CC1O)C4(C)C31CO1 (centres undefined)	NR2E3 ag-1 99.5 (no result: rCAG RNA binder, PG9 binder, NR1D1 modulator, NR2E3 ag-2) | NR2E3 ag conf 99.5 | GAL4-VP16 luc 98.6
CCOC(=O)[C@]12Cc3cc(C)ccc3[C@H]1N(C1CCCCC1)C(=O)c1cc(OC)ccc12	NR2E3 ag-1 95 (no result: NR2E3 ag-2) | NR2E3 ag conf 99 | GAL4-VP16 luc inactive
C=C[C@H]1CN2CC[C@H]1C[C@@H]2[C@@H](OC(=O)OCC)c1ccnc2ccc(OC)cc12	none (no result: rCAG RNA binder, PG9 binder, NR2E3 ag-1, NR2E3 ag-2)
CC(=O)OC(C)(C)/C=C/C(=O)C(C)(O)C1C(O)CC2(C)C3CC=C4C(CC(O)C(=O)C4(C)C)C3(C)C(=O)CC12C (centres undefined)	none (no result: NR2E3 ag-2) | NR2E3 ag conf 80 | GAL4-VP16 luc inactive
O=C(O)CCCO	none (no result: rCAG RNA binder, PG9 binder, NR2E3 ag-1, NR2E3 ag-2)
N#Cc1nn(-c2c(Cl)cc(C(F)(F)F)cc2Cl)c(N)c1S(=O)C(F)(F)F (centres undefined)	none (no result: rCAG RNA binder, PG9 binder, NR2E3 ag-1, NR2E3 ag-2)
CC(=O)c1cn(Cc2ccccc2C#N)c2ccccc12	NR2E3 ag-1 74.7 | NR2E3 ag conf 87.9 | GAL4-VP16 luc 85.4
CCC(=NCCc1c[nH]c2ccccc12)c1c(O)n(C)c(=O)n(C)c1=O	NR2E3 ag-1 73.1 | NR2E3 ag conf 86.6 | GAL4-VP16 luc 77.2
C[C@@H]1C[C@@H]([C@H](O)CC2CC(=O)NC(=O)C2)C(=O)[C@@H](C)C1	NR2E3 ag-1 102 | NR2E3 ag conf 100 | GAL4-VP16 luc 95
C[C@H]1CCC/C=C/[C@@H]2C[C@H](O)C[C@H]2[C@H](O)/C=C/C(=O)O1	NR2E3 ag-1 95 | NR2E3 ag conf 99 | GAL4-VP16 luc inactive
CN(C)c1ccc(/C=C2/C(=O)NC(=O)N(Cc3ccco3)C2=O)cc1	none
CC[C@H]1CN2CCC1C[C@H]2[C@H](O)c1ccnc2ccc(OC)cc12 (some centres undefined)	none
COc1ccc(CC2NCC(O)C2OC(C)=O)cc1 (centres undefined)	NR2E3 ag-1 105 (no result: NR2E3 ag-2) | NR2E3 ag conf 99 | GAL4-VP16 luc 99
O=c1[nH]c2ccccc2n1C1CCN(C(CCc2ccccc2)c2nnnn2-c2ccc3c(c2)OCCO3)CC1 (centres undefined)	none (no result: NR2E3 ag-2) | NR2E3 ag conf inactive | GAL4-VP16 luc inactive
